Assay [1] concerns TC32 cells. In words: Cell proliferation assay. It counts as cell-based, human. The settings on record: for Fold loss of growth inhibitory activity in TC32 cells compared to 2: relative to 2.
Assay [2] has as its system ES cell lines (TC32 and TC71). The assay can be described thus: Cell proliferation assay in ES cell lines. It counts as cell-based, human. As to conditions: for Growth inhibition / antiproliferative activity in words: ES cell lines containing EWS-FLI1; for GI50: read-out: GI50 bound used to select compounds for the reporter assay.
Assay [3] deals with T1, EWS-FLI1 (Homo sapiens, UniProt Q01543+Q01844).
T1 sequence (Q01844 1-264): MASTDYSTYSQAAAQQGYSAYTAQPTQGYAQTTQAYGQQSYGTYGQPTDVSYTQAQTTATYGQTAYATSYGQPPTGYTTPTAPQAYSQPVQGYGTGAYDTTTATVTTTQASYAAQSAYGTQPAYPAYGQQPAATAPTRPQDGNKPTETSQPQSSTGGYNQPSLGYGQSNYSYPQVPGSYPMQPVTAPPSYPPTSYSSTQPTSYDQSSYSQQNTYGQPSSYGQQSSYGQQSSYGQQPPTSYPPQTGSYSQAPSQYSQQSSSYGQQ
T1 sequence (Q01543 220-452): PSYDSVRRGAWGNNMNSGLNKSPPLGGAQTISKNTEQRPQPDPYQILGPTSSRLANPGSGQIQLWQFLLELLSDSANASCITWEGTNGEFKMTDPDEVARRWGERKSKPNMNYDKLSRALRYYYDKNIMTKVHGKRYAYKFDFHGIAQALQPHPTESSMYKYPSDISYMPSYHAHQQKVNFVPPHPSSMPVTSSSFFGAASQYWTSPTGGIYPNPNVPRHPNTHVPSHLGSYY
The assay can be described thus: EWS-FLI1/NR0B1 reporter luciferase assay in transfected COS7 cells. As to conditions: COS7 cells transfected with EWS-FLI1 and NR0B1 reporter, 20 h treatment. It counts as cell-based. The method, boiled down: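 COS7 cells (DMEM, 10% FBS) transiently co-transfected with NR0B1 luciferase reporter carrying EWS-FLI1 binding sites plus full-length EWS-FLI1 or empty pCI-neo vector. Treated 1.5 h post-transfection with test compound at 0.05, 0.15, 0.5, 1.5, 5 or 15 μM, or DMSO. Luciferase measured 20 h later. IC50 from sigmoidal dose–response fit. Quadruplicate wells, mean ± SD of a representative experiment.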

Assay [4] concerns TC32 cells. As to conditions: cited from earlier work.
Assay [5] has as its target BSA (Bos taurus, UniProt P02769). In words: ELISA-like binding assay, immobilized BSA control. The arrangement: species or system bovine. The settings on record: BSA immobilized instead of EWS-FLI1. The method, boiled down:
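BSA immobilized in wells in place of recombinant EWS-FLI1. Biotinylated test compound, diluted from DMSO stock in assay buffer, was incubated 1 h. Wells washed five times. Detection used HRP-streptavidin (1:5000, 1 h, room temperature) and colorimetric substrate, with absorbance at 405 nm.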

Assay [6] addresses T1, EWS-FLI1. The assay can be described thus: ELISA-like binding assay of biotin conjugate to immobilized recombinant EWS-FLI1. The procedure, abridged: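 EWS-FLI1 expressed in BL21 (1 mM IPTG, 2 h, 27 °C) and recovered from inclusion bodies. Denatured in guanidinium, Ni-chelate purified, refolded on-column by gradient out of urea, then imidazole-eluted. Wells coated overnight with 20 nM protein and blocked with 4% BSA/PBS (1 h, rt). Biotinylated test compound from DMSO stock added for 1 h. Detection used HRP-streptavidin (1:5000, 1 h, rt) and colorimetric substrate read at 405 nm.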
A general note: An ELISA detects its analyte on a solid surface through an enzyme-linked reagent.

Assay [7] deals with PANC1 cells. In words: Cell proliferation assay. It counts as cell-based, human. As to conditions: PANC1 cells (selectivity control). The method, boiled down: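 TC71 grown in RPMI with 10% FBS and 1% HEPES; PANC1 in DMEM with 10% FBS; both at 37 °C, 5% CO2. Cells plated in colorless medium at 5000–15000 cells/well depending on line. Test compound or DMSO vehicle added the day after plating. Viable cells quantified by MTT or WST-1 after 3 days of treatment. GI50 derived by nonlinear regression.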

“Also recorded” adds a separate entry of the source. Where two headings read alike, the source gives them in different places.

Chain of BSA (P02769 25-607): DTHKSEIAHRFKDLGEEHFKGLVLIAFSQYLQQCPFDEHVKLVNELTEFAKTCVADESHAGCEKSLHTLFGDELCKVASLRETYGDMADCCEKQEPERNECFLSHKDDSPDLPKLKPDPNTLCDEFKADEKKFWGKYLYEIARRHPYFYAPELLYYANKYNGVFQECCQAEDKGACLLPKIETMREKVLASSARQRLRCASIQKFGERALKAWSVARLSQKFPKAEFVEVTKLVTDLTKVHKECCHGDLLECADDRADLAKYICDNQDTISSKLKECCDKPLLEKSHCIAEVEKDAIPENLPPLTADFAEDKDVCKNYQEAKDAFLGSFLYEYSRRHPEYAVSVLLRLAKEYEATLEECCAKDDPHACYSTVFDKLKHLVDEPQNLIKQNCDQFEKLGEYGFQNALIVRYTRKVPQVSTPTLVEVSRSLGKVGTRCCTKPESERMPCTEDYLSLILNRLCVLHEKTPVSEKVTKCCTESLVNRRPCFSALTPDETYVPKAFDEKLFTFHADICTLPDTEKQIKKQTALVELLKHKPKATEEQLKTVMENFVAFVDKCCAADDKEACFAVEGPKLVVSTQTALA

Regarding `COc1cc(OC)cc(C(=O)CC2(O)C(=O)Nc3c(Cl)ccc(Cl)c32)c1` (centres unmarked) [9d, 4,7-Dichloro-3-(2-(3,5-dimethoxyphenyl)-2-oxoethyl)-3-hydroxyindolin-2-one], the “Fold loss of growth inhibitory activity in TC32 cells compared to 2” value (shortened to “Fold loss of growth inhibitory activity”) in assay [1] was approximately 10 fold.
`CN(C)c1ccc(C(=O)CC2(O)C(=O)Nc3c(Cl)ccc(Cl)c32)cc1` (centres unmarked) [9u, 4,7-Dichloro-3-(2-(4-(dimethylamino)phenyl)-2-oxoethyl)-3-hydroxyindolin-2-one]: the “Fold increase in potency compared to 2” value in assay [2] (ES cells, relative to 2) is “over 3 fold”. In addition, the “GI50 in TC32 cells” value in assay [1] worked out at 260 nM.
Regarding `COc1ccc(C(=O)CC2(O)C(=O)Nc3c(Cl)ccc(Cl)c32)c(OC)c1` (centres unmarked) [9c, 4,7-Dichloro-3-(2-(2,4-dimethoxyphenyl)-2-oxoethyl)-3-hydroxyindolin-2-one], the “Inhibition of EWS-FLI1 transcriptional activity in words” value in assay [3] was “lower than 2”.
Regarding `COc1ccc(C(=O)CC2(OC)C(=O)N(C)c3c(Cl)ccc(Cl)c32)cc1` (centres unmarked) [compound 15, 4,7-Dichloro-3-methoxy-3-(2-(4-methoxyphenyl)-2-oxoethyl)-1-methylindolin-2-one], the “Growth inhibition / antiproliferative activity in words” value in assay [2] was “inactive; also recorded: no antiproliferative activity”. In assay [3], the “Inhibition of EWS-FLI1 transcriptional activity in words” value is on record as “modest inhibitory effects”.
With `COc1ccc(C(=O)CC2(O)C(=O)Nc3c(OC)ccc(OC)c32)cc1` (centres unmarked) [6e, 3-Hydroxy-4,7-dimethoxy-3-(2-(4-methoxyphenyl)-2-oxoethyl)indolin-2-one], the “GI50 in TC32 cells” value in assay [1] worked out at 1000 nM.
In the case of `COc1ccc(C(=O)CC2(O)C(=O)Nc3c(Cl)ccc(Cl)c32)cn1` (centres unmarked) [compound 18, 4,7-Dichloro-3-hydroxy-3-(2-(6-methoxypyridin-3-yl)-2-oxoethyl)indolin-2-one], the “Growth inhibition / antiproliferative activity in words” value in assay [2] is “complete loss of growth inhibition”.
With `COc1ccc(C(=O)CC2(OC)C(=O)Nc3c(Cl)ccc(Cl)c32)cc1` (centres unmarked) [compound 11, 4,7-Dichloro-3-methoxy-3-(2-(4-methoxyphenyl)-2-oxoethyl)indolin-2-one], in assay [2], the “Growth inhibition / antiproliferative activity in words” value is listed as “complete loss of inhibitory activity; also recorded: no antiproliferative activity”. Besides, the “Inhibition of EWS-FLI1 transcriptional activity in words” value in assay [3] is recorded as “did not display any inhibition”.
In the case of `COc1cccc(C(=O)CC2(O)C(=O)Nc3c(Cl)ccc(Cl)c32)c1OC` (centres unmarked) [9e, 4,7-Dichloro-3-(2-(2,3-dimethoxyphenyl)-2-oxoethyl)-3-hydroxyindolin-2-one], the “Growth inhibition / antiproliferative activity in words” value in assay [2] is “reduced inhibition of cell growth”.
For “4,7-Dichloro-3-(2-(4-ethoxyphenyl)-2-oxoethyl)-3-hydroxyindolin-2-one [9n]”, the “Growth inhibition / antiproliferative activity in words” value in assay [2] is “complete loss of activity”.
For the molecule “4,7-Dichloro-3-hydroxyl-3-(2-oxo-2-p-tolylethyl)-1,3-dihydroindol-2-one [9m]”, the “Fold loss of growth activity / potency compared to 2” value in assay [2] (ES cells, relative to 2) worked out at 3 fold. For the same molecule, the concentration for 50% growth inhibition (GI50) in assay [2] (ES cells) is not above 2700 nM. Moreover, the “Inhibition of EWS-FLI1 transcriptional activity in words” value in assay [3] is recorded as “lower than 2”.
For `Nc1ccc(C(=O)CC2(O)C(=O)Nc3c(Cl)ccc(Cl)c32)cc1` (centres unmarked) [9s, 3-[2-(4-Aminophenyl-2-oxoethyl)]-4,7-dichloro-3-hydroxyl 1,3-dihydroindol-2-one], the “Growth inhibition / antiproliferative activity in words” value in assay [2] was “complete loss of activity”.
Regarding `O=C(CC1(O)C(=O)Nc2c(Cl)ccc(Cl)c21)c1ccc(Cl)cc1` (centres unmarked) [compound 1, 4,7-dichloro-3-(2-(4-chlorophenyl)-2-oxoethyl)-3-hydroxyindolin-2-one], the “GI50 in TC32 cells” value in assay [4] (TC32 cells) was 20000 nM.
Regarding “4,7-Dichloro-3-methoxy-3-(2-(4-methoxyphenyl)-2-oxoethyl)indolin-2-one [14a]”, in assay [2] (ES cells), the GI50 was not above 2700 nM. For the same molecule, in assay [1], the “Fold loss of growth inhibitory activity” value was 2 fold. Besides, the “Inhibition of EWS-FLI1 transcriptional activity in words” value in assay [3] is “modest inhibitory effects”.
For `CC(C)Oc1ccc(C(=O)CC2(O)C(=O)Nc3c(Cl)ccc(Cl)c32)cc1` (centres unmarked) [9p, 4,7-Dichloro-3-hydroxy-3-(2-(4-isopropoxyphenyl)-2-oxoethyl)indolin-2-one], in assay [2], the “Growth inhibition / antiproliferative activity in words” value is given as “complete loss of activity”.
In the case of `COc1ccc(C(=O)CC2(O)C(=O)Nc3c(Cl)ccc(Cl)c32)cc1` (single isomer, unassigned) [S-(−) enantiomer of 2], the “Fold more potent in vitro than racemic 2” value in assay [4] (in vitro) is recorded as 4 fold. Moreover, the GI50 in assay [4] (read-out: GI50 of single enantiomer, in vitro, TC32 cells) was 280 nM.
With `COc1ccc(C(=O)CC2(O)C(=O)Nc3c(Cl)ccc(Cl)c32)c(OC)c1OC` (centres unmarked) [9f, 4,7-Dichloro-3-hydroxy-3-(2-oxo-2-(2,3,4-trimethoxyphenyl)ethyl)indolin-2-one], the “Fold loss of growth activity / potency compared to 2” value in assay [2] (ES cells, relative to 2) came to 3 fold.
As to `O=C(CC1(O)C(=O)Nc2c(Cl)ccc(Cl)c21)c1ccc(Oc2ccccc2)cc1` (centres unmarked) [9q, 4,7-Dichloro-3-hydroxy-3-(2-oxo-2-(4-phenoxyphenyl)ethyl)indolin-2-one], the “Growth inhibition / antiproliferative activity in words” value in assay [2] is reported as “complete loss of activity”.
With `CN(C(=O)CCCCCNC(=O)CCCC[C@H]1SCC2NC(=O)NC21)c1ccc(C(=O)CC2(O)C(=O)Nc3c(Cl)ccc(Cl)c32)cc1` (stereo partly drawn) [compound 24, N-(4-(2-(4,7-Dichloro-3-hydroxy-2-oxoindolin-3-yl)acetyl)phenyl)-N-methyl-6-(5-((4R)-2-oxohexahydro-1H-thieno[3,4-d]imidazol-4-yl)pentanamido)hexanamide], in assay [5], the “Binding to immobilized BSA in words” value was “No binding was detected”. The “Concentration at which binding saturation was reached” value in assay [6] was determined as 20 µM.
Regarding `COc1cccc(C(=O)CC2(O)C(=O)Nc3c(Cl)ccc(Cl)c32)c1` (centres unmarked) [9b, 4,7-Dichloro-3-hydroxy-3-(2-(3-methoxyphenyl)-2-oxoethyl)indolin-2-one], the “Growth inhibition / antiproliferative activity in words” value in assay [2] was “reduced inhibition of cell growth”.
`COc1ccc(C(=O)/C=C2\C(=O)Nc3c(Cl)ccc(Cl)c32)cc1` [compound 10, (Z)-4,7-Dichloro-3-(2-(4-methoxyphenyl)-2-oxoethylidene)indolin-2-one]: the “GI50 in TC32 cells” value in assay [1] came to 1000 nM.
On to `COc1ccc(C(=O)CC2(O)C(=O)N(c3ccccc3)c3c(Cl)ccc(Cl)c32)cc1` (centres unmarked) [14b, 4,7-Dichloro-3-hydroxy-3-(2-(4-methoxyphenyl)-2-oxoethyl)-1-phenylindolin-2-one], for which the “Growth inhibition / antiproliferative activity in words” value in assay [2] was “complete loss of activity”.
Consider `COc1ccc(C(=O)C[C@]2(O)C(=O)Nc3c(Cl)ccc(Cl)c32)cc1` [R-(+)], for which, in assay [4] (in vitro), the “In vitro activity of enantiomer in words” value is “almost inactive”.
As to `COc1ccccc1C(=O)CC1(O)C(=O)Nc2c(Cl)ccc(Cl)c21` (centres unmarked) [9a, 4,7-Dichloro-3-hydroxy-3-(2-(2-methoxyphenyl)-2-oxoethyl)indolin-2-one], the “Growth inhibition / antiproliferative activity in words” value in assay [2] is recorded as “reduced inhibition of cell growth; also recorded: no antiproliferative activity”. The “Inhibition of EWS-FLI1 transcriptional activity in words” value in assay [3] is “did not inhibit”.
On to `O=C(CC1(O)C(=O)Nc2c(Cl)ccc(Cl)c21)c1ccc(C(F)(F)F)cc1` (centres unmarked) [9j, 4,7-Dichloro-3-hydroxy-3-(2-oxo-2-(4-(trifluoromethyl)phenyl)ethyl)indolin-2-one], for which the “Inhibition of PANC1 cell growth in words” value in assay [7] is listed as “inhibited PANC1 cells growth”. Further, the “Fold loss of growth inhibitory activity” value in assay [1] is 3 fold.

Usually GI50 stands for the concentration at which growth is held to half of that of the control.
